# Experimental data published in ChEMBL document CHEMBL1136723, “A novel atypical retinoid endowed with proapoptotic and antitumor activity” (J Med Chem, 2003).
# Tests used:
# [1] = tested on: NCI-H460; assay: Antiproliferative effect of compound on H460 cell line expressing wild-type p53; format: functional, cell-based; conditions: Homo sapiens
# How it was run: (§1)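 Human tumor cell lines exposed to drug for 72 h. Growth was measured by cell counting. IC50, the concentration giving 50% inhibition of cell growth, was read from dose–response curves.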
# [2] = tested on: IGROV-1; assay: (§2) Apoptosis was determined my morphological analysis of propidium-iodide-stained cells following 24 hr exposure to IC80 (0.5 uM), value expressed as percentage of apoptotic cells versus total cell number; format: functional, Homo sapiens
# [3] = tested on: DU-145; assay: as §2; format: functional, Homo sapiens
# [4] = tested on: SAOS-2; assay: Antiproliferative effect of compound on SAOS cell line; format: functional, cell-based; conditions: Homo sapiens; how it was run: as §1
# [5] = tested on: Me665/2/21; assay: Antiproliferative effect of compound on Me665/2/21 cell line expressing mutant p53; format: functional, cell-based; conditions: Homo sapiens; how it was run: as §1
# [6] = tested on: GBM; assay: Antiproliferative effect of compound on GBM cell line expressing mutant p53; format: functional, cell-based; conditions: Homo sapiens; how it was run: as §1
# [7] = tested on: U2OS; assay: Antiproliferative effect of compound on U2OS cell line expressing wild-type p53; format: functional, cell-based; conditions: Homo sapiens; how it was run: as §1
# [8] = tested on: A2780; assay: Antiproliferative effect of compound on A2780/DX cell line; format: functional, cell-based; conditions: Homo sapiens; how it was run: as §1
# [9] = tested on: A-431; assay: Antiproliferative effect of compound on A431 cell line expressing mutant p53; format: functional, cell-based; conditions: Homo sapiens; how it was run: as §1
# [10] = tested on: IGROV-1; assay: (§3) Apoptosis was determined my morphological analysis of propidium-iodide-stained cells following 72 hr exposure to IC80 (0.5 uM), value expressed as percentage of apoptotic cells versus total cell number; format: functional, Homo sapiens
# [11] = tested on: DU-145; assay: as §3; format: functional, Homo sapiens
# [12] = tested on: LoVo; assay: Antiproliferative effect of compound on LoVo cell line expressing wild-type p53; format: functional, cell-based; conditions: Homo sapiens; how it was run: as §1
# [13] = tested on: HCT-116; assay: Antiproliferative effect of compound on HCT116 cell line expressing wild-type p53; format: functional, cell-based; conditions: Homo sapiens; how it was run: as §1
# [14] = tested on: IGROV-1; assay: Antiproliferative effect of compound on IGROV-1 cell line expressing wild-type p53; format: functional, cell-based; conditions: Homo sapiens; how it was run: as §1
# [15] = tested on: PC-3; assay: Antiproliferative effect of compound on PC3 cell line; format: functional, cell-based; conditions: Homo sapiens; how it was run: as §1
# [16] = tested on: IGROV-1; assay: (§4) Apoptosis was determined my morphological analysis of propidium-iodide-stained cells following 48 hr exposure to IC80 (0.5 uM), value expressed as percentage of apoptotic cells versus total cell number; format: functional, Homo sapiens
# [17] = tested on: DU-145; assay: as §4; format: functional, Homo sapiens
# [18] = tested on: LNCaP; assay: Antiproliferative effect of compound on LNcaP cell line expressing wild-type p53; format: functional, cell-based; conditions: Homo sapiens; how it was run: as §1
# [19] = tested on: DU-145; assay: Antiproliferative effect of compound on DU145 cell line expressing mutant p53; format: functional, cell-based; conditions: Homo sapiens; how it was run: as §1
IC50 [1] [nM],IC50 [7] [nM],IC50 [8] [nM],IC50 [9] [nM],IC50 [12] [nM],IC50 [13] [nM],IC50 [15] [nM],IC50 [18] [nM],IC50 [19] [nM],Structure (SMILES),Apoptosis [2] [%],Apoptosis [3] [%],IC50 [4] [nM],IC50 [5] [nM],IC50 [6] [nM],Apoptosis [10] [%],Apoptosis [11] [%],IC50 [14] [nM],Apoptosis [16] [%],Apoptosis [17] [%]
190,260,100,250,150,320,210,120,100,O=C(O)/C=C/c1ccc(-c2ccc(O)c(C34CC5CC(CC(C5)C3)C4)c2)cc1 [ADAROTENE],42,24,250,250,180,44,50,230,46,44
430,440,,510,490,680,430,320,280,O=C(O)c1ccc2cc(-c3ccc(O)c(C45CC6CC(CC(C6)C4)C5)c3)ccc2c1 [O-DEMETHYLATED ADAPALENE],22,16,670,420,550,38,30,350,15,33
